Assay: Toxicity liver stage against HepG2, at 10uM
Assay type: cell-based
Set-up: test concentration 10 uM, cell line HepG2-A16-CD81EGFP
Details: human, HepG2-A16-CD81EGFP cells; read-out: INHIBITION
Summary of the method: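 Uninfected HepG2-A16-CD81EGFP cells, 3 × 10^3 per well, 1536-well, plated on prespotted compound at 10 μM final, parasite-free screening media added to match infected plates; puromycin 10 μM positive, DMSO 0.5% negative; run in parallel with 48 h PbLuc assay at 37 °C, 5% CO2; viability by CellTiter-Glo luminescence, normalized to controls.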

Structure (SMILES) | cytotoxicity at 10 µM [%]
COC(=O)c1ccc2c(-c3ccnc(NCCO)n3)c[nH]c2c1 | -12.8
O=C(N1CCOCC1)N1CCOC[C@H](Oc2ccc(C(F)(F)F)cc2)C1 | 1.27
COc1ccc(-c2noc([C@@H]3C[C@@H](O)CN3C3CCCCC3)n2)cc1 | 3.25
CC(C)COC(=O)N1[C@@H](c2ccco2)[C@@H](CO)C[C@]12CCCCNC2=O | 1.19
Cc1cc(O)cc(=O)n1CCCC(=O)Nc1n[nH]c2ccccc12 | -10.6
CC(C)CS(=O)(=O)Nc1ccc2c(c1)OCC(C)(C)C(=O)N2C | -0.123
COCC(C)NC(=O)c1nnn(-c2ccc(Br)cc2)n1 (stereo unspecified) | -0.712
CN(C)CC(=O)N1CCC2(CCN(Cc3cccc(F)c3)CC2)C1 | 1.11
CC1=N[C@@]2(CC[C@@H]3CN(C(=O)NCC(C)C)C[C@@H]32)C(=O)N1CC(C)C | 2.68
CN(C)Cc1nnc2n1CCN(Cc1cccnc1)C2 | -0.588
CN(C)C(=O)c1nn(C)c2c1CN(Cc1ccoc1)C2 | -6.28
Cc1cnc(C(=O)N2CCCC3(CCN(c4cnn(C)c4)C3=O)C2)cn1 (stereo unspecified) | -5.79
Cn1cc(N2CCC3(CCCN(C(=O)c4ccnn4C)C3)C2=O)cn1 (stereo unspecified) | -1.55
Cc1nn(C)c2c(N3CCN(C(=O)C(C)C)CC3)ncnc12 | 6.78
O=C(O)c1ccccc1-c1ccc(CN2CCC(CO)CC2)cn1 | 2.45
CCc1cc(C(F)(F)F)n2nc(C3CCCN3C(=O)COC)cc2n1 (stereo unspecified) | 3.01
CN1CCC(c2nccnc2Nc2cnccn2)CC1 | -4.27
CC(=O)N1CCC(c2cccc(Oc3ccccc3)n2)CC1 | -0.0757
COCCN1CCCC(c2ncc(C(=O)N(C)C)c(C)n2)C1 (stereo unspecified) | -1.21
CC(=O)N1CCOC(c2nc(N(C)C)ncc2-c2cccc(F)c2)C1 (stereo unspecified) | -27.5
CC(=O)NCC(=O)N1CCC(c2cncc(Oc3cccnc3)n2)CC1 | -19.5
CN(Cc1ccc(F)cc1)CC1(O)CCN(C(=O)c2ccn(C)n2)C1 (stereo unspecified) | -6.41
CS(=O)(=O)c1snnc1C1CCCN(Cc2ccncc2)C1 (stereo unspecified) | -11.5

Structure (SMILES) | cytotoxicity at 10 µM [%]
CC1CCCCN1c1nc2c(c(=O)[nH]1)CCN(Cc1ccc(O)cc1)C2 (stereo unspecified) | 5.74
COCc1ccccc1C(=O)NS(=O)(=O)CCCC#N | 5.24
Cc1c(F)cccc1S(=O)(=O)Nc1noc(C(C)C)n1 | 7.21
Cc1nn(C)c2ncc(NC(=O)N(C)Cc3cc(Cl)cn3C)cc12 | 2.73
CCOc1ccc(NC(=O)NCCS(=O)(=O)CC)cc1C | -3
Cc1ccc2c(c1)CCC2NC(=O)N1CCC(C(N)=O)CC1 (stereo unspecified) | -4.83
Cn1ncc(C(=O)OCC2CCN(c3ccccc3)C2)c1C(F)F (stereo unspecified) | -5.44
CN(CCCNS(=O)(=O)N1CCC2(CC1)OCCO2)c1ccccc1 | 9.13
Cc1cnc(NC(=O)NC(CCO)c2cccs2)s1 (stereo unspecified) | 5.53
Cc1cccc(OCCC(=O)N(C)CC(C)C#N)c1C (stereo unspecified) | -0.555
COCCCN(Cc1ccncc1)c1cc(C)ncn1 | 3.35
CCCS(=O)(=O)NCC(C)c1ccc(F)c(F)c1 (stereo unspecified) | -6.82
CC(C)S(=O)(=O)c1ccccc1C(=O)NCC1Cc2ccccc2O1 (stereo unspecified) | 5.87
Cc1nc(CCNC(C)c2ccc3c(c2)OCCCO3)cs1 (stereo unspecified) | 3.3
CC(=O)Nc1nc(C(=O)NCCOc2cccc(C)c2)cs1 | -0.794
CNC(=O)c1ccc(OC)c(NCc2noc(-c3cccs3)n2)c1 | 2.76
CC(CNC(=O)c1c[nH]nn1)Oc1ccccc1Br (stereo unspecified) | -0.509
Fc1cccc(NCc2ncc[nH]2)c1 | -9.16
CCCC(=O)NCC(=O)NC(c1ccc(Cl)cc1)C(F)(F)F (stereo unspecified) | -3.63
Cc1cc(C(=O)N2CCN(c3ccncc3Cl)CC2)n(C)n1 | -9.1
CN(CCc1ccccn1)C(=O)C(O)c1cc(Cl)cc(Cl)c1 (stereo unspecified) | -5.68
O=C(CCn1ccc2ccccc21)Nc1ccnn1CC1CCOC1 (stereo unspecified) | 2.56
COc1ccccc1NC(=O)NCc1cn[nH]c1 | 16.9

Structure (SMILES) | cytotoxicity at 10 µM [%]
COCCC1(CNC(=O)NCC2CN(C)CCN2C)CCC1 (stereo unspecified) | 6.35
CC(C)C(=O)N1CCCN(C(=O)NC2CCc3ccccc3C2)CC1 (stereo unspecified) | -7.33
CCN1CCC(CNCc2cc(OC)ccc2OC)C1 (stereo unspecified) | -2
Cc1cc(F)ccc1CN1CCCC2(C1)OCCO2 | -11.8
CCOC[C@@]12CCC[C@@H]1CN(C(=O)COc1ccccc1OC)C2 | -106
Cc1ccc(C(=O)N2C[C@@H](N3CCN(C)CC3)[C@H]3OCCC[C@H]32)cn1 | -113
Cc1nnc([C@@]23CCO[C@@H]2CCN(Cc2scnc2C)C3)o1 | -111
O=C(NC[C@]12COC[C@H]1CN(Cc1cccc(F)c1)C2)c1ccco1 | -66.7
CN1C(=O)CC(c2cnn(C)c2)C12CCN(C(=O)c1ccco1)CC2 (stereo unspecified) | -75.5
NC(=O)[C@H]1CCCN(c2nccc(-c3ccncc3)n2)C1 | -5.03
CCn1nc(C)c(C(C)NC(=O)c2cnc(N(C)C)nc2C)c1C (stereo unspecified) | 5.19
CC(C(=O)N1CCn2cncc2C1)N1C[C@@H](C)O[C@@H](C)C1 (stereo partly specified) | 3.13
CCCS(=O)(=O)N1CCC2(CCC(=O)N(CCc3cccnc3)C2)CC1 | -4.92
O=C(c1ccc(-c2cn[nH]c2)nc1)N1CCC(N2CCOCC2)CC1 | 1.38
Cc1nnsc1C(=O)N(C)Cc1nc(-c2ccccn2)no1 | 1.89
CC(O)c1cn(C2CCN(C(=O)C3(C)CCCCC3)CC2)nn1 (stereo unspecified) | -7.11
OCCC1CN(c2ncnc3[nH]cnc23)CCN1Cc1ccccc1F (stereo unspecified) | 17
CCc1c(C)nc(C)nc1N1C[C@@H](CN(CC)CCO)[C@@H](CO)C1 | 1.5
O=C(CC1CCc2ccccc21)NC1(C(=O)O)CCCC1 (stereo unspecified) | -11.9
O=C(O)[C@]12CCCN(Cc3nccs3)[C@@H]1CCN(c1cnccn1)C2 | -0.911
CCN1CC2(CCC1=O)CCN(CCOc1ccc(F)cc1)CC2 | 4.19
CCC(CO)N(Cc1ccco1)C(=O)c1cccc(C)c1O (stereo unspecified) | 0.126
CCn1nc(CNC(=O)C2CCCN(C(=O)COC)C2)c2ccccc21 (stereo unspecified) | -1.29

Structure (SMILES) | cytotoxicity at 10 µM [%]
Cc1nccnc1N1Cc2cnc(CC(C)C)nc2C1 | 1.81
COc1ncc(C2CC(=O)NCc3nc4ccccn4c32)cn1 (stereo unspecified) | -9.75
CSCC[C@H](N)C(=O)NCc1cc2n(n1)CCCN(C1CCCCC1)C2 | -15.3
O=C(c1cc(COc2ccc3c(c2)OCO3)[nH]n1)N1CCOCC1 | -5.21
COCCCn1ccnc1-c1cnc(OC)nc1 | -13.6
COc1ccc(Cc2nnc(SC)o2)cc1OC | -13.8
Cc1c(NC(=O)c2noc3c2CCCC3)cnn1C | -5.41
CC(C)Cc1cc(NC(=O)c2ccccc2)n(C)n1 | -3.37
Cc1cnc(CN(C)C2CCCN(Cc3noc(C4CC4)n3)C2)cn1 (stereo unspecified) | -2.13
Cc1cnn(C2CN(CC(=O)NCCc3c[nH]c4ccccc34)C2)c1 | -4.01
CC(=O)N1CCCN(C(=O)CCc2c(C)nc3ccnn3c2C)CC1 | -3.12
N#Cc1ccccc1N1CCCN(C(=O)NCc2cc[nH]n2)CC1 | 0.428
CC(=O)N(Cc1noc(C2CC2)n1)C1CCN(Cc2ccccn2)C1 (stereo unspecified) | -5.72
Cc1ccc(Cl)cc1N1CCC(CNC(=O)Cn2cccn2)C1 (stereo unspecified) | -6.72
COc1ccc(OC)c(C(O)CNC(=O)Nc2cc(C)nn2C)c1 (stereo unspecified) | -9.86
Cc1nccn1CCCC(=O)N1CCCN(c2cccnn2)CC1 | -9.35
CC1CN(C)CCN1C(=O)c1ccn(-c2cccc(Cl)c2)n1 (stereo unspecified) | -26.3
CC(C)C(Sc1nnc(C2CC2)n1C1CC1)C(=O)NCc1cccnc1 (stereo unspecified) | -11.2
O=C(c1ccc(Cl)c(Cl)c1)N1CCCC(n2cncn2)C1 (stereo unspecified) | -5.16
Cc1nc(C)n(CC2CN(Cc3cccc(C#N)c3)CCO2)n1 (stereo unspecified) | -10.3
Cc1ccc(S(=O)(=O)N2CCOc3ccccc32)cc1C(=O)O | -0.524
CC(C)n1ccnc1CN1CCCN(C(=O)c2cccnc2O)CC1 | 1.74
CCc1nc(C2CCCN2CCc2ccccn2)no1 (stereo unspecified) | -7.03

Structure (SMILES) | cytotoxicity at 10 µM [%]
CCOc1nnc(CN2CCOC(CNc3cccnn3)C2)s1 (stereo unspecified) | 1.82
CCn1cnnc1CNC(=O)NC(C)C(C)C (stereo unspecified) | -6.15
O=C(NCc1csc(Br)c1)c1ccc(=O)[nH]n1 | 1.66
COCCOc1ccc(NC(=O)N2CCCC2c2ccncc2)cn1 (stereo unspecified) | -3.49
Cc1nc2ccccc2nc1CN(C)CC1CCCN1c1cccnn1 (stereo unspecified) | 7.17
CCCN(Cc1cccnc1)C1CC(C)(C)NC(C)(C)C1 | -4.47
Cc1cc(C)c(N(CC(O)CNCc2ccco2)S(C)(=O)=O)c(C)c1 (stereo unspecified) | -12.5
CCOC(=O)CN1CC(c2nc(-c3ccsc3)no2)C1 | -12.3
CN(C)CCN1C(=O)CCC12CCCN(C(=O)N(C)C)CC2 (stereo unspecified) | 4.56
CN1CCOC2(CCCN(C(=O)C3CCCCC3)C2)C1 (stereo unspecified) | -6.66
O=C1[C@@H]2CCN(Cc3ccccn3)C[C@@H]2OCCN1c1ccccc1 | -73.7
O=C(C1CC1)N1CCC2(CCN2Cc2ccc(F)cc2)C1 (stereo unspecified) | 1.55
O=C(c1n[nH]c2c1CN(C1CCOC1)CC2)N1CCOCC1 (stereo unspecified) | 4.88
CN(C)C(=O)CN1C(=O)CCC12CCN(Cc1cccs1)CC2 | -2.6
Cc1ccc(CC(=O)N2Cc3nccn3CC(CN(C)C)C2)cc1 (stereo unspecified) | -9.58
Cn1cc(CN2CC[C@@H]3[C@@H]2CCN3C(=O)c2cccc(F)c2)cn1 | -66.4
O=C1CC2(CCN(CC3CCOC3)CC2)c2ccccc2N1CC1CC1 (stereo unspecified) | -9.61
N#Cc1ccc(C(=O)O)nc1C=Cc1cccc(Cl)c1 | 13
CC(C)=CCN1C[C@@H]2CC[C@H]1CN(C(=O)c1ccc3nc[nH]c3c1)C2 | -1.31

From ChEMBL document CHEMBL4513216, “Probing the Open Global Health Chemical Diversity Library for Multistage-Active Starting Points for Next-Generation Antimalarials” (ACS Infect Dis, 2020)
